Data as given in ChEMBL document CHEMBL1155660, “Hyalodendrosides A and B, antifungal triterpenoid glycosides from a lignicolous hyphomycete, Hyalodendron species” (2000).
Values after ≈ are worked out from the molar mass of the structure shown.

Assays:
Assay type in all cases: functional
Candida albicans [1] = experiment: Antifungal activity against Candida albicans MY1055 after 48 hrs in presence of 10% bovine serum albumin; conditions: MY1055, 48 h
Procedure, shortened: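 Microtiter broth dilution MIC in Synthetic Complete medium with 10% bovine serum albumin added. Log-phase inoculum set by A600 to an absorbance of 0.0014. Titration started at 256 µg/mL. Cells grown 48 h and endpoints read visually.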

Cryptococcus neoformans = experiment: Antifungal activity against Cryptococcus neoformans MY2062 after 48 hrs
Procedure, shortened: (§1)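 Broth microdilution MIC in microtiter format. Organisms grown in Synthetic Complete defined medium. Log-phase cells adjusted by A600 to an initial inoculum absorbance of 0.0014. […] Growth inhibition scored at 24 and 48 h, with visual endpoints.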

Saccharomyces cerevisiae = experiment: Antifungal activity against Saccharomyces cerevisiae MY2214 after 48 hrs; procedure, shortened: as §1
Aspergillus fumigatus = experiment: Antifungal activity against Aspergillus fumigatus MF5668 after 48 hrs; procedure, shortened: as §1
Candida albicans [2] = experiment: Antifungal activity against Candida albicans MY1055 after 48 hrs; conditions: MY1055, 48 h; procedure, shortened: as §1

Compound | MIC (Candida albicans [1]) | MIC (Cryptococcus neoformans) | MIC (Saccharomyces cerevisiae) | MIC (Aspergillus fumigatus) | MIC (Candida albicans [2])
CC(=O)O[C@@H]1C[C@]2(CO)[C@H]3CCC4=C5C(=O)C[C@@H](C(C)C)[C@@]5(C)CC[C@@]4(C)[C@]3(C)CC[C@H]2C(C)(C)[C@H]1O[C@@H]1O[C@H](CO)[C@@H](O)[C@H](O)[C@H]1O [HYALODENDROSIDE B] | 128 mg/L | 4 mg/L (≈ 5.91 µM) | 32 mg/L (≈ 47.3 µM) | 64 mg/L (≈ 94.6 µM) | 16 mg/L (≈ 23.6 µM)
CC(=O)O[C@@H]1C[C@]2(CO)[C@H]3CCC4=C5C(=O)CC6[C@H](C)CO[C@@H](O)C56CC[C@@]4(C)[C@]3(C)CC[C@H]2C(C)(C)[C@H]1O[C@@H]1O[C@H](CO)[C@@H](O)[C@H](O)[C@H]1O (stereo not given in full) [HYALODENDROSIDE A] | 128 mg/L | > 256 mg/L | 128 mg/L (≈ 181 µM) | > 256 mg/L | 128 mg/L (≈ 181 µM)
C[C@@H]1[C@H](O)[C@@H](C)/C=C/C=C/C=C/C=C/C=C/C=C/C=C/[C@H](O[C@@H]2O[C@H](C)[C@@H](O)[C@H](N)[C@@H]2O)C[C@@H]2O[C@](O)(C[C@@H](O)C[C@@H](O)[C@H](O)CC[C@@H](O)C[C@@H](O)CC(=O)O[C@H]1C)C[C@H](O)[C@H]2C(=O)O [AMPHOTERICIN B] | 0.25 mg/L | 0.25 mg/L (≈ 0.271 µM) | 0.25 mg/L (≈ 0.271 µM) | 1 mg/L (≈ 1.08 µM) | 0.5 mg/L (≈ 0.541 µM)
